Data published in ChEMBL document CHEMBL1129424, “Heterocyclic amides: inhibitors of acyl-CoA:cholesterol O-acyl transferase with hypocholesterolemic activity in several species and antiatherosclerotic activity in the rabbit” (J Med Chem, 1996).

Columns and labels:
[1] = target: T1, Sterol O-acyltransferase 1 (Rattus norvegicus, UniProt O70536); experiment: Inhibition of Acyl coenzyme A:cholesterol acyltransferase 1 from rat liver microsomes
T1 sequence (O70536 whole entry): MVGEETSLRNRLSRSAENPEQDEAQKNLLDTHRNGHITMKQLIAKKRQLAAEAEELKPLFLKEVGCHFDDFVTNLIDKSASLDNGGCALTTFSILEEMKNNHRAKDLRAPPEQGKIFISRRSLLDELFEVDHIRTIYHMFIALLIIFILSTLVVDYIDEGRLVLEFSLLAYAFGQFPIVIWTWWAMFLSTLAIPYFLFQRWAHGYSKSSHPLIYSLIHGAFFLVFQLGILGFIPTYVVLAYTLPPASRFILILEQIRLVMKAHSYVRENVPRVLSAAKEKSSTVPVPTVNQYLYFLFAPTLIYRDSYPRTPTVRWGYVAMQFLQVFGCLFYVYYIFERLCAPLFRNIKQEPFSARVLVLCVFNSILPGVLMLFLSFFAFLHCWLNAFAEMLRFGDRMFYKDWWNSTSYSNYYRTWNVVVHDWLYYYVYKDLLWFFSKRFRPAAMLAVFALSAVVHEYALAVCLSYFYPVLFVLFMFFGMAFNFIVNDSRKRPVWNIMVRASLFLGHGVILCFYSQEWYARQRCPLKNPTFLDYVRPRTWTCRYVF
In short: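 Microsomes isolated from livers of cholesterol-fed rats were incubated with compound and [1-14C]oleoyl-CoA to measure ACAT inhibition; IC50 reported in μM.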

Rattus norvegicus [2] = experiment: Percent change in total cholesterol in the acute cholesterol-fed rat model (APCC) of hypercholesterolemia at 30 mg/Kg; assay type: functional
In short: (§1)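 Acute rat model: compound given by gavage at 30 or 3 mg/kg in 1.5% carboxymethylcellulose/0.2% Tween-20 in water (3-4 pm). Rats then fed overnight a diet with 5.5% peanut oil, 1.5% cholesterol, 0.5% cholic acid. Result is percent decrease in plasma total cholesterol versus controls.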

Rattus norvegicus [3] = experiment: Percent change in total cholesterol in the acute cholesterol-fed rat model (APCC) of hypercholesterolemia at 3 mg/Kg; assay type: functional; in short: as §1
Oryctolagus cuniculus [4] = experiment: Percent change in plasma triglyceride levels at dose 1 mg/Kg in rabbits; assay type: functional
In short: (§2)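 Injured cholesterol-fed rabbits: diet of 0.5% cholesterol, 3% peanut oil, 3% coconut oil for 9 weeks (1 week before, 8 weeks after surgery), producing thoracic aortic and iliac-femoral lesions. Doses 1, 5 or 25 mg/kg. Thoracic aortic lesion coverage, plasma total cholesterol and triglycerides given as percent change versus control; Student's t-test, p < 0.05.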

Oryctolagus cuniculus [5] = experiment: Percent change in TC relative to untreated controls at 25 mg/Kg in cholesterol fed rabbits (CFR)
Canis familiaris = experiment: CDOG represents the C-fed female Beagle dog model, data expressed as percent change in TC relative to untreated controls at compound concentration of 10 mg/Kg; assay type: functional, Canis lupus familiaris
In short: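 Cholesterol-fed female Beagle dogs given bulk drug in capsules daily before meals for 1 week at 10 mg/kg. Plasma total cholesterol compared before and after treatment.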

Oryctolagus cuniculus [6] = experiment: Percent change in lesion coverage relative to control in the thoracic aorta at dose 5 mg/Kg in rabbits; assay type: functional; in short: as §2
Oryctolagus cuniculus [7] = experiment: Percent change in plasma total cholesterol at dose 5 mg/Kg in rabbits; assay type: functional; in short: as §2
[8] = target: T2, Sterol O-acyltransferase 1 (Rattus norvegicus) (UniProt O70536); experiment: Inhibition of rat liver microsomal Acyl coenzyme A:cholesterol acyltransferase 1 from rabbit plasma after an oral dose of 25 mg/kg; assay type: cell-free
T2 sequence (whole entry): T1 sequence (O70536 whole entry)
In short: (§3)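 Male New Zealand white rabbits conditioned to meal feeding for 1 week, then given a meal containing drug at 25 mg/kg in 3% peanut oil/3% coconut oil vehicle. Plasma was sampled at 0, 1, 2 and 4 h and extracted into hexane, then redissolved in chloroform/methanol (2:1). It was assayed for liver microsomal ACAT inhibition against standards of compound spiked into rabbit plasma in DMSO.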

Oryctolagus cuniculus [9] = experiment: Percent change in lesion coverage relative to control in the thoracic aorta at dose 1 mg/Kg in rabbits; assay type: functional; in short: as §2
[10] = target: T2, Sterol O-acyltransferase 1 (Rattus norvegicus); experiment: Compound at 1 mg/Kg was tested for the inhibition of rat liver microsomal Acyl coenzyme A:cholesterol acyltransferase 1 in plasma drawn from chow fed rabbits; assay type: cell-free
Oryctolagus cuniculus [11] = experiment: Percent change in lesion coverage relative to control in the thoracic aorta at dose 25 mg/Kg in rabbits; assay type: functional; in short: as §2
[12] = target: T2, Sterol O-acyltransferase 1 (Rattus norvegicus); experiment: Compound at 5 mg/Kg was tested for the inhibition of rat liver microsomal Acyl coenzyme A:cholesterol acyltransferase 1 in plasma drawn from chow fed rabbits; assay type: cell-free
Oryctolagus cuniculus [13] = experiment: Percent change in plasma triglyceride levels at dose 5 mg/Kg in rabbits; assay type: functional; in short: as §2
Rattus norvegicus [14] = species on record: Rattus norvegicus; experiment: Compound was tested for the percent change in total cholesterol (TC) by chronic rat model; assay type: functional
[15] = target: T2, Sterol O-acyltransferase 1 (Rattus norvegicus); experiment: Compound at 25 mg/Kg was tested for the inhibition of rat liver microsomal Acyl coenzyme A:cholesterol acyltransferase 1 in plasma drawn from chow fed rabbits; assay type: cell-free; in short: as §3
Oryctolagus cuniculus [16] = experiment: Percent change in plasma total cholesterol at dose 1 mg/Kg in rabbits; assay type: functional; in short: as §2
Oryctolagus cuniculus [17] = experiment: Percent change in TC relative to untreated controls at 5 mg/Kg in cholesterol fed rabbits (CFR)
Oryctolagus cuniculus [18] = experiment: Percent change in plasma triglyceride levels at dose 25 mg/Kg in rabbits; assay type: functional; in short: as §2
[19] = Acyl coenzyme A:cholesterol acyltransferase inhibition in cell culture measured in murine IC-21 macrophages.
In short: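 Murine IC-21 macrophages preincubated 16 h in serum-free DMEM with albumin (20 μM) and phosphatidylserine/cholesterol vesicles; then compound in DMSO for 1 h, then 14C-sodium oleate added for 4 more h. Lipids extracted in hexane/2-propanol with [14C]cholesterol internal standard; neutral lipids separated by TLC, phosphorimaged; protein by Lowry. IC50 is the concentration giving 50% inhibition.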

Oryctolagus cuniculus [20] = experiment: Percent change in plasma total cholesterol at dose 25 mg/Kg in rabbits; assay type: functional; in short: as §2

Row | Structure (SMILES) | IC50 [1] [nM] | DeltaTC (Rattus norvegicus [2]) [%] | DeltaTC (Rattus norvegicus [3]) [%] | further results
1 | CCCCCCCCCCCCc1cc(C(C(=O)Nc2ccc(F)cc2F)c2ccccc2)on1 (stereo unspecified) | 51 | -50 |  | 
2 | CCCCCCCCCCCCc1cc(CC(=O)Nc2c(OC)cc(OC)cc2OC)on1 | 32 | -59 | -42 | 
3 | CCCCCCCCCCCCc1cc(C(C(=O)Nc2c(C(C)C)cccc2C(C)C)c2ccccc2)no1 (stereo unspecified) | 24 |  |  | 
4 | CCCCCCCCCCCCc1cc(C(C)(C)C(=O)Nc2c(OC)cc(OC)cc2OC)no1 | 150 | -40 |  | 

Further lines, with some results ahead:

Row | IC50 [1] [nM] | Structure (SMILES) | DeltaTC (Rattus norvegicus [2]) [%] | DeltaTC (Rattus norvegicus [3]) [%] | further results
5 | 46 | CCCCCCCCCCCCc1cnn(C(C(=O)Nc2c(OC)cc(OC)cc2OC)c2ccccc2)c1 (stereo unspecified) | -72 | -59 | 
6 | 15 | CCCCCCCCCCCCc1cc(C(C(=O)Nc2c(OC)cc(OC)cc2OC)c2ccccc2)on1 (stereo unspecified) | -68 | -68 | DeltaTC (Oryctolagus cuniculus [4]): 1%; DeltaTC (Oryctolagus cuniculus [5]): -76%; CDOG (Canis familiaris): -44; Activity (Oryctolagus cuniculus [6]): -46%; DeltaTC (Oryctolagus cuniculus [7]): -32%; inhibition [8]: 94%; Activity (Oryctolagus cuniculus [9]): -53%; inhibition [10]: 0%; Activity (Oryctolagus cuniculus [11]): -32%; inhibition [12]: 46%; DeltaTG (Oryctolagus cuniculus [13]): 111%; CPCC (Rattus norvegicus [14]): -65; inhibition [15]: 94%; DeltaTC (Oryctolagus cuniculus [16]): -26%; DeltaTC (Oryctolagus cuniculus [17]): -64%; DeltaTC (Oryctolagus cuniculus [18]): 168%; IC50 [19]: 170 nM; DeltaTC (Oryctolagus cuniculus [20]): -26%
7 | 31 | CCCCCCCCCCCCc1noc(C(C(=O)Nc2c(OC)cc(OC)cc2OC)c2ccccc2)n1 (stereo unspecified) | -60 | -58 | 
8 | 110 | CCCCCCCCCCCCc1cn(C(C(=O)Nc2c(OC)cc(OC)cc2OC)c2ccccc2)cn1 (stereo unspecified) | -62 | -43 | 
9 | 31 | CCCCCCCCCCCCc1nc(C(C(=O)Nc2c(OC)cc(OC)cc2OC)c2ccccc2)no1 (stereo unspecified) | -54 | -56 | 
